# HCT116 bCat-KO = beta-catenin-lacking colon tumor cell growth suppression; HCT116 beta-catenin knockout viability, CellTiter-Glo, 60 h; active compounds read low; viability, % at 10 µM; hit rate 1.5% among 140,000; AID 818;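 active = viability at or under a set limit, the compound median less 4 SD, cut at about 6% in these data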;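 note: 0% = Hyamine 1622 control at 20 µM and 100% = untreated cell control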
# Dynein cargo inh = blocks dynein driven cargo transport along microtubules; 3617.4 mouse cells, GR-EGFP nuclear translocation imaging; test concentration mostly 20 µM; stimulated with dexamethasone, 1 µM; active compounds read low; z-score, hits read low; hit rate 0.47% among 220,000; AID 1381;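 active = plate z-score of nuclear minus cytoplasmic receptor signal below a set negative limit, without overly bright fluorescence or cell loss, cut at about -3.5 in these data, passing the limit was not always enough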;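 note: z-score of nuclear minus cytoplasmic ring GR-EGFP intensity difference per well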
#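 Schedule: 48 h induction, then 1 h compound, then 30 min agonist, 37 °C. Buffer or medium: tetracycline-free induction medium containing charcoal-stripped FBS. Reagent: 1.0 µM final dexamethasone stimulus. Evaluation: nuclear versus cytoplasmic GR-EGFP signal, averaged per well. Signal: high-content fluorescence imaging after fixation.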
# Autophagy mod = autophagy modulation, high-content screen | MEF GFP-LC3 puncta imaging; test concentration mostly 10 µM | calls only at 10 µM (by protocol) | hit rate 0.98% among 190,000;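 active = percentage of spot-positive cells more than 3 SD above its plate mean, without a fluorescence outlier flag or 80% toxicity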;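 note: spot-positive cell cutoff set from DMSO-treated cells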
# sdo1 growth = sdo1-depleted yeast growth rescue. S. cerevisiae sdo1-depleted JHY4D growth rescue, OD600 30 h; active compounds read high; pdr5 snq2 efflux-pump mutant strain. z-score at 10 µM. hit rate 0.21% among 140,000. AID 817;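 active = z-score above 3 at both the 24 hr and the 30 hr optical density reads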;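 note: z-score against mean and SD of all compound wells on the same plate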
# PTEN del growth = suppresses growth of cells with PTEN deletion | HCT116 PTEN-null viability, CellTiter-Glo, 60 h; active compounds read low | viability, % at 10 µM | hit rate 1.2% among 140,000;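 active = viability at or below a set limit, 4 SD under the median of all tested compounds, cut at about 3.7% in these data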;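 note: PTEN knockout HCT116 line with beta catenin targeted HCT116 as companion control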
# Numbers without * were called inactive; i = inactive; · = no result shown; + = active, no number. Sampled rows, rich in hits. Any-hit rate of the full collection: about 2.2%.
SMILES,HCT116 bCat-KO,Dynein cargo inh,Autophagy mod,sdo1 growth,PTEN del growth
COC(=O)Nc1ccc(S(=O)(=O)N2CCCC(C(=O)N3CCCCC3)C2)cc1 (centres undefined),·,1.31,i,·,·
CCOC(=O)C1=C(C)NC2=C(C(=O)CC(c3cccs3)C2)C1c1cccs1 (centres undefined),18.4,0.574,+,-0.86,17.6
O=S(=O)(Nc1cccc2ncccc12)c1cccs1,1.7*,-1.64,i,-1.84,1.5*
C/C(=N\NC(=S)NC1CCCCC1)c1ccc(C#N)cc1,86.3,-0.957,+,-0.8,88.5
CCOc1ccccc1-c1nc(-c2ccc(NC(=O)Cc3ccc(OC)cc3)cc2)no1,104.8,-0.126,i,-0.67,101.6
CCC(CC)c1nnc(NC(=O)c2ccc(N3CCCC3=O)cc2)s1,91.3,-0.974,i,1.15,92.0
O=C(Oc1c(CN2CCOCC2)cc(Cl)c2cccnc12)c1ccc(F)cc1,5.0*,-0.291,i,-1.3,1.9*
CCOc1cc(C2c3c(oc4cc(C)c(Cl)cc4c3=O)C(=O)N2Cc2ccco2)ccc1O (centres undefined),49.0,1.1,+,-1.8,33.9
COc1cc(C(=O)Oc2c(CN3CCOCC3)cc(Cl)c3cccnc23)cc(OC)c1OC,2.4*,-0.714,i,-0.97,1.5*
COc1ccc(C(=O)N2c3ccc(F)cc3CCC2C)cc1OC (centres undefined),88.1,0.771,i,-0.21,87.5
Cc1ccc(C(=O)/C=C/c2ccc(Br)cc2)o1,2.2*,-1.48,i,0.62,1.4*
CC1=C(C(=O)Nc2ccccc2C)C(c2ccc(C)o2)n2c(s/c(=C/c3ccccc3)c2=O)=N1 (centres undefined),1.1*,0.401,i,-1.39,45.7
CC(C)(C)OC(=O)N/N=C/c1cccn1-c1ccc([N+](=O)[O-])cc1,·,-0.107,·,·,·
COc1cc(C(=O)N/N=C(\C)c2ccc3c(c2)OCO3)cc(OC)c1OC,·,0.125,+,·,·
CCn1nc([N+](=O)[O-])c(C(C#N)c2nc3ccccc3n2C)c(Cl)c1=O (centres undefined),83.2,-1.74,i,-0.19,87.3
CC(C)(C)c1cccc(OCCCSc2ncccn2)c1,78.6,0.348,i,-0.69,75.6
c1ccc(-c2nc3nonc3nc2-c2ccccc2)cc1,2.3*,0.251,i,-1.65,2.4*
CC1CCN(C(=O)c2cc3ccccc3c(=O)o2)CC1,104.0,-0.643,i,0.18,96.0
Cc1sc2nc(CN3CCC(C)CC3)nc(Cl)c2c1C,0.9*,-2.63,i,1.45,0.8*
CCCC1=Nc2cc(C(=O)NCCCOCC)ccc2Sc2ccccc21,20.0,1.6,i,-0.52,12.5
O=S(=O)(Nc1ccc(S(=O)(=O)N2CCCCC2)cc1)c1cccs1,94.1,-0.89,i,0.71,81.9
O=C(/C=C/c1ccc(Cl)cc1)NC(=S)Nc1ccc(NC(=O)c2ccco2)cc1,17.2,1.01,i,-1.12,13.5
CCCCCC(=O)O[C@]1(C(C)=O)CC[C@H]2[C@@H]3CCC4=CC(=O)CC[C@]4(C)[C@H]3CC[C@@]21C,4.8*,-1.12,i,-1.08,6.8
O=C1C(C2=C(O)c3ccccc3C2=O)=Nc2ccccc21,7.6,-2.56,i,-2.96,2.8*
CCCNC(=O)c1sc2c(c1C(=O)Nc1ccccn1)CCCC2,·,0.643,+,·,·
SMILES,HCT116 bCat-KO,Dynein cargo inh,Autophagy mod,sdo1 growth,PTEN del growth
c1coc(-c2nc3c4c5c(sc4ncn3n2)CCCC5)c1,98.3,-0.407,i,-1.04,92.7
COc1ccccc1CNC(=O)c1n[nH]c2ccccc12,·,0.161,·,·,·
CSc1ccc(CN2CCC(CO)(Cc3ccc(Cl)cc3)CC2)cc1,·,0.378,+,·,·
CC(C)CCNC(=O)C1CC(c2ccccc2C(F)(F)F)=NO1 (centres undefined),·,-0.889,·,·,·
COc1cccc(S(=O)(=O)Nc2ccc(C(=O)N3CCN(C(=O)c4ccco4)CC3)cc2)c1,78.6,0.602,i,-0.01,84.8
O=C(NC(Nc1nc2ccc([N+](=O)[O-])cc2s1)(C(F)(F)F)C(F)(F)F)c1cccnc1,2.2*,0.0178,i,1.8,3.0*
COc1cc2nc(N3CCN(C(=O)C4COc5ccccc5O4)CC3)nc(N)c2cc1OC (centres undefined),4.6*,-0.587,i,0.44,8.8

# Screening data deposited in PubChem by several laboratories.
